Our source for the Activity, IC50 and viability values is ChEMBL document CHEMBL4251573, “Synthesis and biological evaluation of N-substituted 3-oxo-1,2,3,4-tetrahydro-quinoxaline-6-carboxylic acid derivatives as tubulin polymerization inhibitors” (Eur J Med Chem, 2018).

The subject of assay [1] is HeLa. As to the kind of experiment: Induction of apoptosis in human HeLa cells assessed as membrane blebbing at 0.10 to 0.20 uM by microscopic method. Type of assay: functional, cell-based. The method, boiled down:
(§1)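 Morphology of HeLa cells was examined by light microscopy after 24 h exposure to 0.10, 0.15 or 0.20 μM, or 0.1% DMSO, alongside the annexin V/PI experiment.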

Assay [2] deals with HeLa. As to the kind of experiment: Induction of apoptosis in human HeLa cells assessed as late apoptotic cells at 0.20 uM after 24 hrs by annexin V-FITC/propidium iodide staining-based flow cytometric method (reference value: 0.15%). Type of assay: functional.
Assay [3] concerns HeLa. As to the kind of experiment: Induction of apoptosis in human HeLa cells assessed as early apoptotic cells at 0.10 uM after 24 hrs by annexin V-FITC/propidium iodide staining-based flow cytometric method (reference value: 2.31%). It counts as functional.
Assay [4] concerns HeLa. As to the kind of experiment: Cell cycle arrest in human HeLa cells assessed as accumulation at G2/M phase at 0.10 uM after 24 hrs by propidium iodide staining-based flow cytometric method (reference value: 19.9%). It counts as functional.
The subject of assay [5] is HeLa. Description: Induction of apoptosis in human HeLa cells assessed as cell shrinkage at 0.10 to 0.20 uM by microscopic method. Type of assay: functional, cell-based. In a few lines: as §1
Assay [6] concerns HeLa. Description: Disruption of microtubule network in human HeLa cells after 24 hrs by Hoechst 33342 staining-based immunofluorescence microscopic method. It counts as cell-based. In a few lines: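 HeLa cells were plated at 4000 per well for 24 h, then exposed for 24 h to vehicle or drug (0.1-0.2 μM). Fixation was 4% paraformaldehyde, 10 min, 4 °C, then 0.1% Triton X-100, 5 min, and 1% BSA block, 1 h. Staining used anti-α-tubulin (1:100, 12 h, 4 °C), then FITC anti-mouse IgG (1:100, 30 min, 37 °C), with Hoechst 33342 for nuclei. Imaged by fluorescence microscopy.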

For assay [7], the system named is HeLa. Description: Cell cycle arrest in human HeLa cells assessed as accumulation at S phase at 0.25 uM after 24 hrs by propidium iodide staining-based flow cytometric method (reference value: 10.3%). It counts as functional.
A further assay deals with Tubulin. Description: Inhibition of tubulin (unknown origin) polymerization after 40 mins by fluorescence assay. Type of assay: protein-complex assay, Homo sapiens. The method, boiled down:
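Fluorescence-based kit assay. Compounds, in duplicate, were warmed 1 min at 37 °C, then cold tubulin mix was added (2 mg/mL tubulin in 80 mM PIPES pH 6.9, 2.0 mM MgCl2, 0.5 mM EGTA, 1.0 mM GTP, 15% glycerol). Assembly was read at ex 360/em 450 nm each minute for 1 h at 37 °C; 0.1% DMSO vehicle. IC50 is the concentration halving assembly extent at 40 min, from four concentrations.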

The subject of assay [8] is HeLa. As to the kind of experiment: Induction of apoptosis in human HeLa cells assessed as viable cells at 0.10 uM after 24 hrs by annexin V-FITC/propidium iodide staining-based flow cytometric method (reference value: 97.39%). Particulars: read-out: Activity. Type of assay: functional.
In assay [9] the test system is HeLa. Description: Induction of apoptosis in human HeLa cells assessed as late apoptotic cells at 0.10 uM after 24 hrs by annexin V-FITC/propidium iodide staining-based flow cytometric method (reference value: 0.15%). Type of assay: functional.

Active and inactive are the calls of the source. The rule behind the calls is not given here.

Turning to `COC(=O)c1ccc2c(c1)NC(=O)CN2C(=O)c1cc(OC)c(OC)c(OC)c1`, the outcome in the assay on HeLa [1] and in the assay on HeLa [5] was Active. Moreover, the Activity in the assay with HeLa [2] was 14.4%; in the assay with HeLa [3], 12.1%; in the assay on HeLa [4] it was 21.8%; in the assay on HeLa [6] it was “Dose-dependent effect”; in the assay with HeLa [7], 8.3%; with HeLa [9], 7.87%. For the same compound, the IC50 against Tubulin came out at 3.97 µM. For the same compound, the viability at 0.1 µM in the assay on HeLa [8] is 76.1%.
